# Assay outcomes: PubChem, The Scripps Research Institute Molecular Screening Center
# A selection: hits, their analogues and other compounds. The true share with any hit is near 2.4%.
# NPY1 pot ag: human NPY-Y1 potentiation or agonism, primary screen | P25929 | NPY-Y1 expressing cells, potentiator/agonist activation | activation, % at 3.6 µM | 220,000 compounds, 0.37% hits | AID 1304; in the data active = activation above about 33%, passing the limit was not always enough;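 note: cells stimulated with NPY at EC10 then isoproterenol at EC100; 0% = low agonist plus stimulus and 100% = saturating agonist plus stimulus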
# Target sequence (P25929 whole entry, looked up): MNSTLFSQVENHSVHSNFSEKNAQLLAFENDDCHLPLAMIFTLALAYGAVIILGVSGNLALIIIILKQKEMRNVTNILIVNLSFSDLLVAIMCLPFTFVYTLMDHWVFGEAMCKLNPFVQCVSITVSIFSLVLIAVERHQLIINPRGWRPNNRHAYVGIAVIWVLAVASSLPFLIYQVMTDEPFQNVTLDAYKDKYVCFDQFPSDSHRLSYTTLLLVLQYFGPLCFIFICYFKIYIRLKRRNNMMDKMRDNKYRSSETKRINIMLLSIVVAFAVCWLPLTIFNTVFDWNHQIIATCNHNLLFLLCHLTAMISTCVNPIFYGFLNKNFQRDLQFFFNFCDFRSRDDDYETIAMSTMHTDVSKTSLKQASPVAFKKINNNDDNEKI
# NPY-Y2 PAM-ag: potentiators or agonists of human neuropeptide Y receptor Y2. P49146. cells expressing NPY-Y2, potentiator/agonist read-out. activation, % at 3.6 µM. 220,000 compounds, 0.45% hits; in the data active = activation above about 27%;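 note: cells stimulated with NPY near EC25 plus isoproterenol at EC100; 0% = vehicle plus submaximal agonist and 100% = vehicle plus saturating agonist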
# S1P4 antagonist: blocks the human S1P4 receptor; S1P4-expressing cells, antagonist mode, reporter read-out; inhibition, % at 4.98 µM; 220,000 compounds, 0.26% hits; AID 1510; in the data active = inhibition above about 29%;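 note: 0% = wells stimulated with agonist and 100% = vehicle wells without agonist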
# NPY-Y1 antag: blocks the human neuropeptide Y Y1 receptor | P25929 | HEK293-CNG Y1 cells, membrane potential fluorescence; NPY at EC95, then isoproterenol | inhibition, % at 3.6 µM | 200,000 compounds, 1% hits | AID 1040;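 active = inhibition above the campaign mean inhibition of all tested compounds plus 3 SD, cut at about 20% in these data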;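 note: 0% = DMSO wells given NPY plus isoproterenol and 100% = isoproterenol alone without NPY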
#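 Material: HEK293 cells with Y1 receptor plus CNG channel; times: compound incubation 1 h at room temperature, readout 45 min post-stimulation; signal: fluorescence, membrane potential probe; read-out basis: fluorescence ratio normalized to % inhibition between controls; benchmarks: full-block control isoproterenol-only wells, zero-block control NPY plus isoproterenol wells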
# NPY Y2 blocker: blocks the human neuropeptide Y Y2 receptor | P49146 | NPY-Y2 expressing cells, antagonist mode | inhibition, % at 2.7 µM | 140,000 compounds, 0.99% hits | AID 793; in the data active = inhibition above about 17%;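 note: 0% = vehicle with agonist challenge and 100% = reference antagonist with challenge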
# S1P4 ag: activates the human S1P4 receptor | activation, % at 4.98 µM | 220,000 compounds, 0.35% hits | S1P4-expressing cell line, agonist reporter assay | O95977; in the data active = activation above about 11%;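 note: 0% = DMSO vehicle and 100% = reference agonist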
# * hit, by the source's call; / = no result given.
SMILES,NPY1 pot ag,NPY-Y2 PAM-ag,S1P4 antagonist,NPY-Y1 antag,NPY Y2 blocker,S1P4 ag
COc1ccc(-n2c(SCc3ccc([N+](=O)[O-])cc3)nnc2-c2ccccc2)cc1,-98.2,-6.4,-7.3,99.2*,111.7*,-0.8
Cc1ccc(C(C(=O)NC(C)(C)C)N(Cc2ccco2)C(=O)Cn2nnc(-c3cccs3)n2)cc1 (configuration not stated),-132.2,-41.5,-9.6,20.3*,34.4*,0.3
CCN(CC)CCCNC(=O)C1CCN(C(=O)c2cc3sccc3n2Cc2ccc(F)cc2)CC1,63.8*,100.2*,7.4,-4.8,0.6,2.0
CCN(CC)C(=O)C(C)N(C#N)c1nc(C)cc(C)n1 (configuration not stated),114.1*,104.8*,-7.5,-11.6,-0.4,-0.7
O=C(Cn1nc2sc3ccccc3n2c(=O)c1=O)c1ccc(Cl)cc1,0.8,-1.5,-10.6,/,/,-1.5
CCC(C(=O)Nc1cccc(C(F)(F)F)c1)c1ccccc1 (configuration not stated),-6.5,-13.9,-10.8,20.3*,7.0,0.2
COc1ccc(N/N=C(/C(C)=O)N2CCCc3ccccc32)cc1,-2.6,-9.1,10.2,/,/,-0.7
COC(=O)CSc1nc(N)c2c3c(sc2n1)C(c1ccccc1)SC(c1ccccc1)C3 (configuration not stated),80.9*,55.7*,-26.7,-13.4,-0.2,-0.3
COC(=O)c1ccc(C(=O)OC)c(NC(=S)N2CCOCC2)c1,-11.5,5.0,-15.6,8.3,/,2.9
COc1ccc(CNC(=O)N[C@H](C(=O)O)C(C)C)cc1OC,3.9,-4.7,2.6,/,/,-0.9
COc1cc(NC(=O)CN2C(=O)CN(C)C2=O)c(C)cc1[N+](=O)[O-],-10.6,8.4,-1.5,-0.8,/,0.0
CCc1ccc(N2C(=O)CC(NNc3nc4ccccc4s3)C2=O)cc1 (configuration not stated),-9.4,5.7,6.0,9.5,0.8,-0.5
O=C(Nc1cc(C(F)(F)F)ccc1N1CCOCC1)C1Cc2ccccc2CN1C(=O)c1ccco1 (configuration not stated),2.2,8.2,0.0,25.6*,19.1*,-3.1
Cc1ccc2[nH]c(=O)c(-c3nc4cc(C)ccn4c3NCc3ccco3)cc2c1,30.9,33.1*,-25.2,-2.2,7.5,-0.7
COc1ccc(-n2nc(N)c(C(N)=O)n2)cc1,14.0,6.0,-3.9,5.9,/,0.3
CSc1ccccc1NC(=O)N1CCCC(C(=O)c2ccc3c(c2)OCO3)C1 (configuration not stated),-3.9,-13.1,3.1,6.7,/,-0.9
COc1ccc(S(=O)(=O)/N=C2/C=CC(=O)C(C)=C2C)cc1,-28.7,-7.4,-7.3,2.9,0.2,-3.2
COc1ccc(C(C(=O)NC2CCCC2)N(Cc2ccccc2)C(=O)c2nsc(Cl)c2Cl)cc1 (configuration not stated),-45.7,-44.7,-26.4,36.1*,27.6*,-0.1
O=c1[nH]nc(SCc2cc(Cl)ccc2Cl)c(=O)[nH]1,6.5,-15.9,-2.9,/,/,0.6
CCOC(=O)c1cnc(-n2nc(C)cc2C)nc1NC1CCCCC1,-145.6,0.9,3.0,31.3*,19.6*,0.9
COc1ccc2oc(C(=O)OC/C(O)=C(\C#N)c3nc4ccccc4[nH]3)c(C)c2c1,-31.1,-15.5,-5.9,/,/,2.5
CCOC(=O)Cn1c(S(=O)(=O)Cc2ccc(F)cc2)nc(-c2ccccc2)c1-c1ccccc1,12.0,-9.9,-19.1,38.4*,25.5*,1.9
O=C(COc1ccc(/C=N/NS(=O)(=O)c2ccccc2)cc1)Nc1cccc(Cl)c1,25.3,8.0,-1.8,42.9*,17.5*,-0.4
CC1=C/C(=N\OS(=O)(=O)c2ccccc2)C(C(C)C)=CC1=O,30.3,31.0*,7.4,-6.0,7.2,-1.3
Cc1noc(C)c1C(=O)N1CC(C)OC(C)C1 (configuration not stated),3.7,0.7,-1.5,12.7,1.2,-2.6
SMILES,NPY1 pot ag,NPY-Y2 PAM-ag,S1P4 antagonist,NPY-Y1 antag,NPY Y2 blocker,S1P4 ag
COc1ccccc1OCCCOc1c(C)cc(C)cc1Br,-22.3,-0.8,-5.8,7.6,5.3,1.1
CCN(CC)c1ccc(CNc2nc3ccccc3n2CCN2CCCCC2)cc1,45.1*,43.5*,-3.2,13.6,/,-1.7
O=C(Cc1cccs1)N(Cc1cccs1)C1(C(=O)NC2CCCCC2)CCCCC1,-25.1,-8.0,-0.1,51.8*,37.3*,-1.0
O=C(CN(Cc1ccccc1)S(=O)(=O)c1ccccc1)N/N=C/c1ccccc1C(=O)O,-7.1,-2.2,-10.9,1.8,/,0.0
Cc1ccc2c(c1)-c1c(ssc1=S)C(C)(C)N2C(=O)CSc1nncn1C,9.5,18.2,-7.5,-2.4,1.8,1.6
Cc1c(Cl)c([N+](=O)[O-])nn1CC(=O)NC(C)C1CC2CCC1C2 (configuration not stated),-12.2,-4.4,-0.5,20.4*,21.5*,-4.0
Cc1cc(Oc2ccc(C)c(Cl)c2)nc(SCC(=O)c2ccccc2)n1,-73.5,-22.6,-15.8,33.9*,35.1*,-0.8
CC(C)(C)C1CCc2c(sc3nc(SCC(=O)O)nc(N)c23)C1 (configuration not stated),105.5*,101.1*,-10.8,/,/,0.8
Cc1ccc(CN2CCN(Cc3cccn3-c3nccs3)CC2CCO)cc1 (configuration not stated),6.4,-1.9,-3.1,12.2,/,-1.9
CC(=O)c1cc(CC(=O)N2CCc3c([nH]c4ccccc34)C2c2ccccn2)cs1 (configuration not stated),5.1,1.9,8.6,21.6*,/,1.2
COc1cc(Cl)c(C)cc1NC(=O)c1ccc2c(SCC(=O)O)c3c(nc2c1)CCCC3,-13.2,-9.4,-3.1,8.8,/,1.8
CCN(CC)c1ccc(/C=N/NC(=O)c2ccoc2C)c(O)c1,15.8,-9.5,-4.2,/,/,0.8
CCc1nc(N2CCCCC2)c2oc3ccccc3c2n1,-30.1,-31.1,-5.1,7.5,14.1,-4.9
Cc1ccc(-c2nn(-c3ccccc3)cc2NC(=O)CCl)cc1,-5.2,-7.8,-2.0,3.9,/,-0.8
CCc1ccc2[nH]c(=O)c(CN(Cc3ccccc3OC)Cc3nnnn3Cc3ccco3)cc2c1,-2.2,6.8,-12.6,12.6,18.7*,3.2
Cc1nc(NC(C)c2ccccc2)c2c3c(sc2n1)CCC3 (configuration not stated),-66.3,-20.2,7.6,38.3*,17.2*,1.1
CCOC(=O)c1cc(-c2ccc(OC)cc2F)nc2c1c(C)nn2CCC#N,14.2,0.0,7.6,26.0*,20.4*,-2.4
COc1ccc(OCC(O)CN2CCN(c3ccccc3)CC2)cc1 (configuration not stated),-7.0,-9.7,10.2,8.3,/,0.2
O=C(N/C(=C\c1ccccc1)C(=O)N1CCN(CCO)CC1)c1ccccc1,5.7,-5.7,-6.7,0.0,2.0,1.1
CCC(C)(C)NC(=O)C(c1ccncc1)N(Cc1cccs1)C(=O)Cn1nnc2ccccc21 (configuration not stated),12.4,2.1,-22.6,14.4,9.7,-0.4
CCOC(=O)c1oc2cccc(OCC(O)CNC(C)C)c2c1C (configuration not stated),110.8*,105.3*,-1.2,-13.1,2.1,0.6
O=C(NC1CCCCC1)C(c1ccccc1F)N(Cc1ccco1)C(=O)Cn1nnc2ccccc21 (configuration not stated),-84.0,-35.2,-4.2,71.9*,56.9*,-1.9
CC(C)N(Cc1ccccc1)C(=S)Nc1ccccc1F,-24.2,-6.0,-0.5,/,/,0.2
CCOC(=O)c1c(C)n(C)c2ccc(OC)c(NC(=O)CCN3CCC(Cc4ccccc4)CC3)c12,-41.5,-13.4,9.6,/,/,-1.3
CCOc1ccc(N=c2oc3cc(O)ccc3cc2C(=O)NCC2CCCO2)cc1 (configuration not stated),1.7,-3.5,-9.6,6.9,5.7,4.8
